Common to all, as to format: functional
In assay [1] the test system is Mus musculus. In words: Antireserpine activity (RES) of mice after peroral administration of 50 mg/kg of compound; Moderate inhibition (51-71%). To be noted: route oral.
Assay [2] relates to Mus musculus. As to the kind of experiment: Antiexploratory activity (EXPL) of mice determined by an antimex activity meter, 50 mg/kg of dose was administered perorally; Moderate inhibition (51-71%). Particulars: route oral.
Assay [3] has as its system Mus musculus. In words: Antimaximal electroshock seizure (MES) activity in mice after peroral administration of 100 mg/kg of compound; 3/5. Particulars: route oral. A general note: Protection in the maximal electroshock model is a classic sign of anticonvulsant action.
Assay [4] concerns Mus musculus. As to the kind of experiment: Antipentylene tetrazole activity was determined in mice when administered perorally. Particulars: po. Put shortly: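 Groups of five male Std-ddY mice received compound orally in 0.5% tragacanth, then pentylenetetrazole 175 mg/kg ip. Blockade of the tonic extensor component scored as anticonvulsant. ED50 was the dose protecting 50% of animals (Litchfield-Wilcoxon).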

For assay [5], the system named is Mus musculus. As to the kind of experiment: Antimaximal electroshock seizure activity was determined in mice when administered perorally. Particulars: po.
The test system of assay [6] is Mus musculus. As to the kind of experiment: Antiexploratory activity (EXPL) of mice determined by an antimex activity meter,100 mg/kg of dose was administered perorally; Slight inhibition (31-50%).
Assay [7] concerns Mus musculus. In words: Antitremorine activity(TRM) of mice after peroral administration of 100 mg/kg of compound; No inhibition. To be noted: route oral.
In assay [8] the test system is Mus musculus. In words: Antireserpine activity (RES) of mice after peroral administration of 100 mg/kg of compound; No inhibition. To be noted: route oral.
The test system of assay [9] is Mus musculus. As to the kind of experiment: Antimaximal electroshock seizure (MES) activity in mice after peroral administration of 100 mg/kg of compound; 2/5. Particulars: route oral.
Assay [10] concerns Mus musculus. As to the kind of experiment: Antiexploratory activity (EXPL) of mice determined by an antimex activity meter, 100 mg/kg of dose was administered perorally; No inhibition. To be noted: route oral.
For assay [11], the system named is Canis familiaris. As to the kind of experiment: Inhibition of apomorphine induced emesis in dogs at 1 mg/kg of dose. To be noted: Canis lupus familiaris. The method in brief:
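Beagle dogs (10-15 kg), groups of three, given compound po in a gelatin capsule; 2 h later apomorphine hydrochloride 0.3 mg/kg sc. Vomiting counted for 1 h; mean inhibition as percent of control. ED50 is the dose giving 50% inhibition of emesis, by Litchfield-Wilcoxon.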

Assay [12] has as its system Mus musculus. In words: 3,4 -Dihydroxy phenylacetic acid (DOPAC) levels in mouse brain at 10 mg/kg dose. Put shortly: (§1)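 Male Std-ddY mice, 20-25 g, dosed orally with compound in 0.5% aqueous tragacanth. DOPAC was measured fluorometrically after purification by column chromatography on Sephadex G-10 and QAE-Sephadex. Brains from five mice per compound were pooled for each determination.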

Assay [13] relates to Mus musculus. In words: 3,4 -Dihydroxy phenylacetic acid (DOPAC) levels in mouse brain at 50 mg/kg dose. Put shortly: as §1
In assay [14] the test system is Mus musculus. In words: The homovanillic acid (HVA) levels in mouse brain at 10 mg/kg of dose. The method in brief: (§2)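 Mice dosed orally in 0.5% aqueous tragacanth; brains of five mice per compound pooled. Homovanillic acid measured in brain extracts and reported as brain level.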
In assay [15] the test system is Mus musculus. As to the kind of experiment: The homovanillic acid (HVA) levels in mouse brain at 50 mg/kg of dose. Put shortly:
as §2

The test system of assay [16] is Mus musculus. As to the kind of experiment: Exploratory activity of mice determined by an antimex activity meter, 10 mg/kg of dose was administered perorally. Particulars: route oral.
Assay [17] relates to Mus musculus. In words: Exploratory activity of mice determined by an antimex activity meter, 50 mg/kg of dose was administered perorally. To be noted: Mus musculus, po. Put shortly: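 Male Std-ddY mice (20-25 g), five per dose; compound in 0.5% aqueous tragacanth given orally. Two hours later each mouse placed in an Animex activity meter cage and locomotor activity counted for 3 min. Mean suppression expressed as percent inhibition of control; ED50 by Litchfield-Wilcoxon.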

For assay [18], the system named is Mus musculus. As to the kind of experiment: Antireserpine activity (RES) of mice after peroral administration of 50 mg/kg of compound; Slight inhibition (31-50%). To be noted: route oral.
Assay [19] relates to Mus musculus. In words: Antiexploratory activity (EXPL) of mice determined by an antimex activity meter, 50 mg/kg of dose was administered perorally; potent inhibition. To be noted: route oral.
The test system of assay [20] is Mus musculus. As to the kind of experiment: Antiexploratory activity (EXPL) of mice determined by an antimex activity meter, 10 mg/kg of dose was administered perorally; No inhibition. To be noted: route oral.
Assay [21] relates to Mus musculus. As to the kind of experiment: Antimaximal electroshock seizure (MES) activity in mice after peroral administration of 10 mg/kg of compound; 0/5. To be noted: route oral.
Assay [22] has as its system Mus musculus. As to the kind of experiment: Antimaximal electroshock seizure (MES) activity in mice after peroral administration of 100 mg/kg of compound; 4/5. To be noted: route oral.
Assay [23] concerns Mus musculus. As to the kind of experiment: Antiexploratory activity (EXPL) of mice determined by an antimex activity meter, 100 mg/kg of dose was administered perorally; Potent inhibition. Particulars: route oral.
Assay [24] deals with Mus musculus. As to the kind of experiment: Antitremorine activity(TRM) of mice after peroral administration of 100 mg/kg of compound; Moderate inhibition (51-71%). To be noted: route oral.
The subject of assay [25] is Mus musculus. In words: Antitreserpine activity(RES) of mice after peroral administration of 100 mg/kg of compound; Moderate inhibition (51-71%). Particulars: route oral.

Molecules are shown by their SMILES.

For `CN1CCN(C2=Nc3ccccc3CC=C2c2ccc(O)cc2)CC1`, the inhibition in vivo at 50 mg/kg in assay [1] and in [2] was 51% each time.

Consider `Cc1ccc2c(c1)CC=C(c1ccccc1)C(N1CCN(CCO)CC1)=N2.O=C(O)/C=C/C(=O)O`, for which the Activity in assay [3] was 3. The ED50 (in general, the midpoint of the dose-response relation) is 39.4 mg/kg in [4] and 103 mg/kg in [5]. Besides, in [6], the Inhibition – broadly, how much of the control response was suppressed – is listed as 31%. The inhibition in vivo at 100 mg/kg in [7] and in [8] was less than 30% in each case.

`CCN1CCN(C2=Nc3ccc(Br)cc3CC=C2c2ccc(Cl)cc2)CC1.O=C(O)/C=C/C(=O)O` registered an Activity in [9] of 2. In addition, the inhibition in vivo at 100 mg/kg in assay [10], in assay [7] and in [8] was less than 30% in each case.

Consider `CCN1CCN(C2=Nc3ccccc3CC=C2c2ccc(F)cc2)CC1.Cl.Cl`, for which at 1 mg/kg the inhibition in vivo in assay [11] was 100%. Besides, the Control was found to be 287% in assay [12], 345% in [13], 432% in assay [14] and 461% in assay [15]. The inhibition in vivo (in general, the percentage by which the read-out fell short of the control) at 10 mg/kg was 10.6% in assay [16] and less than 30% in assay [20]. Moreover, the figures for the inhibition in vivo at 50 mg/kg in [17], in [18] and in assay [19] were 86.8%, 31% and greater than 71%, respectively.

In the case of `COc1ccc2c(c1)CC=C(c1ccccc1)C(N1CCN(C)CC1)=N2.Cl.Cl`, the results for the Activity in assay [21] and in assay [22] were 0 and 4, respectively. Moreover, the inhibition in vivo at 100 mg/kg in assay [23] is greater than 71%; in assay [24] it was 51%; in assay [25], 51%. The compound also gave an inhibition in vivo at 10 mg/kg in assay [20] of less than 30%.

The values above are taken from ChEMBL document CHEMBL1124216, “A novel class of potential central nervous system agents. 3-Phenyl-2-(1-piperazinyl)-5H-1-benzazepines” (1988).
